Results published in ChEMBL document CHEMBL1152160, “Synthesis and bioevaluation of hybrid 4-aminoquinoline triazines as a new class of antimalarial agents” (Bioorg Med Chem Lett, 2008).
≈ marks a conversion by molar mass, not a printed value.

Experiments:
Plasmodium falciparum = experiment: Antimalarial activity after 72hrs against chloroquine-sensitive Plasmodium falciparum 3D7 infected erythrocytes; assay type: functional, organism-based; details: 3D7, 72 h
Outline: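 Serial dilutions in screening medium, seven concentrations (top 500 ng/mL, or 100 ng/mL for some compounds), duplicate wells. Added 2.5% haematocrit erythrocytes at 0.5% parasitaemia. Uninfected erythrocytes without drug as negative control, CQ as positive control. After 72 h, SYBR Green I in lysis buffer (20 mM tris pH 7.5, 5 mM EDTA, saponin, Triton X-100), 1 h room temperature, fluorescence read.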

[1] = Selectivity index, ratio of IC50 for african green monkey (Cercopithecus aethiops) Vero cells to IC50 for chloroquine-sensitive Plasmodium falciparum 3D7; assay type: toxicity, cell-based; details: read-out: Ratio IC50
Outline: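 Vero cells at 1 × 10⁴ cells/well were exposed to varying compound concentrations, highest 100 µg/mL, for 72 h. Viability was measured by MTT. Cytotoxic IC50 was taken from non-linear regression of dose–response curves and divided by the 3D7 IC50 to give the index.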

Plasmodium yoelii [2] = experiment: Antimalarial activity as reduced parasitaemia after 4 days against Plasmodium yoelii N67 infected Swiss mice (Mus musculus) at 50 mg/kg/day intraperitoneal dose; assay type: functional, N-67; parameters: scale not given: the % may be the effect or the level left
Outline: (§1)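 Swiss mice (22 ± 2 g), groups of five, inoculated day 0 with P. yoelii N-67-parasitized RBC. Dosed 50 mg/kg/day i.p. once daily, days 0–3, as aqueous suspension with a few drops of Tween 80 in 0.2 mL. Parasitaemia read from thin blood smears on days 4–6. Group mean gave % suppression versus untreated controls. CQ-treated mice as reference.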

Plasmodium yoelii [3] = experiment: Antimalarial activity as reduced parasitaemia after 6 days against Plasmodium yoelii N67 infected Swiss mice (Mus musculus) at 50 mg/kg/day intraperitoneal dose; assay type: functional, N-67; parameters: scale not given: the % may be the effect or the level left; outline: as §1
Mus musculus = experiment: Toxicity to Plasmodium yoelii N-67 infected Swiss mice (Mus musculus) assessed as survival at 50 mg/kg/day, intraperitoneally after 28 days; assay type: organism-based; parameters: route intraperitoneal; details: in vivo, ip, 672 h
Outline: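 Swiss mice were infected on day 0 with parasitized RBC of CQ-resistant P. yoelii N-67. Groups of five were dosed intraperitoneally at 50 mg/kg/day, once daily on days 0–3. Compounds were given as aqueous suspensions with a few drops of Tween 80. Survival was followed for 28 days. CQ-treated mice served as reference controls.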

Row | SMILES | IC50 (Plasmodium falciparum) | selectivity ratio [1] | Activity (Plasmodium yoelii [2]) | Activity (Plasmodium yoelii [3]) | Activity (Mus musculus)
1 | Clc1ccc2c(NCCN3CCN(c4nc(Nc5ccccc5)nc(N5CCCCC5)n4)CC3)ccnc2c1 | 0.0178 µg/mL (≈ 0.0328 µM) | 117 | 66.67% | 55.36% | 
2 | Cc1ccc(Nc2nc(NC3CCCCC3)nc(N3CCN(CCNc4ccnc5cc(Cl)ccc45)CC3)n2)cc1 | 0.256 µg/mL (≈ 0.447 µM) | 115 |  |  | 
3 | Clc1ccc2c(NCCN3CCN(c4nc(NC5CCCCC5)nc(N5CCCCC5)n4)CC3)ccnc2c1 | 0.00443 µg/mL (≈ 0.00805 µM) | 481 | 99.9% | 99.11% | Toxic
4 | Clc1ccc2c(NCCN3CCN(c4nc(Nc5ccccc5)nc(N5CCOCC5)n4)CC3)ccnc2c1 | 0.0213 µg/mL (≈ 0.039 µM) | 470 |  |  | 
5 | Fc1ccc(Nc2nc(N3CCCCC3)nc(N3CCN(CCNc4ccnc5cc(Cl)ccc45)CC3)n2)cc1 | 0.00715 µg/mL (≈ 0.0127 µM) | 329 | 99.9% | 96.51% | 
6 | CCN1CCN(c2nc(Nc3ccccc3)nc(N3CCN(CCNc4ccnc5cc(Cl)ccc45)CC3)n2)CC1 | 0.038 µg/mL (≈ 0.0663 µM) | 41.8 |  |  | 
7 | Clc1ccc2c(NCCN3CCN(c4nc(N5CCCCC5)nc(N5CCCCC5)n4)CC3)ccnc2c1 | 0.0444 µg/mL (≈ 0.0828 µM) | 53.2 |  |  | 
8 | CCN(CC)CCCC(C)Nc1ccnc2cc(Cl)ccc12 (stereo unspecified) [CHLOROQUINE] |  |  | 99.9% | 94.26% | 

Second part, led by results:

Row | IC50 (Plasmodium falciparum) | SMILES | selectivity ratio [1] | Activity (Plasmodium yoelii [2]) | Activity (Plasmodium yoelii [3]) | Activity (Mus musculus)
9 | 0.194 µg/mL (≈ 0.34 µM) | Cc1ccccc1Nc1nc(NC2CCCCC2)nc(N2CCN(CCNc3ccnc4cc(Cl)ccc34)CC2)n1 | 29 |  |  | 
10 | 0.00783 µg/mL (≈ 0.0136 µM) | Fc1ccc(Nc2nc(NC3CCCCC3)nc(N3CCN(CCNc4ccnc5cc(Cl)ccc45)CC3)n2)cc1 | 262 | 74.81% | 71.75% | 
11 | 0.159 µg/mL (≈ 0.283 µM) | Fc1ccccc1Nc1nc(N2CCCCC2)nc(N2CCN(CCNc3ccnc4cc(Cl)ccc34)CC2)n1 | 14.9 |  |  | 
12 | 0.0162 µg/mL (≈ 0.0291 µM) | Clc1ccc2c(NCCN3CCN(c4nc(Nc5ccccc5)nc(NC5CCCCC5)n4)CC3)ccnc2c1 | 154 | 86.43% | 78.73% | 
13 | 0.0383 µg/mL (≈ 0.0659 µM) | Cc1ccc(Nc2nc(Nc3ccc(C)cc3)nc(N3CCN(CCNc4ccnc5cc(Cl)ccc45)CC3)n2)cc1 | 155 |  |  | 
14 | 0.0646 µg/mL (≈ 0.102 µM) | Cc1ccc(Nc2nc(N3CCN(CCNc4ccnc5cc(Cl)ccc45)CC3)nc(N3CCN(c4ccccc4)CC3)n2)cc1 | 52.2 |  |  | 
15 | 0.0192 µg/mL (≈ 0.0342 µM) | Cc1ccccc1Nc1nc(N2CCOCC2)nc(N2CCN(CCNc3ccnc4cc(Cl)ccc34)CC2)n1 | 377 |  |  | 
16 | 0.0435 µg/mL (≈ 0.0776 µM) | Cc1ccc(Nc2nc(N3CCOCC3)nc(N3CCN(CCNc4ccnc5cc(Cl)ccc45)CC3)n2)cc1 | 512 |  |  | 
17 | 0.186 µg/mL (≈ 0.32 µM) | Cc1ccccc1Nc1nc(Nc2ccccc2C)nc(N2CCN(CCNc3ccnc4cc(Cl)ccc34)CC2)n1 | 75.3 |  |  | 
18 | 0.019 µg/mL (≈ 0.0324 µM) | CCN1CCN(c2nc(Nc3ccc(C)cc3)nc(N3CCN(CCNc4ccnc5cc(Cl)ccc45)CC3)n2)CC1 | 41 |  |  | 
19 | 0.0756 µg/mL (≈ 0.137 µM) | Clc1ccc2c(NCCN3CCN(c4nc(Nc5ccccc5)nc(Nc5ccccc5)n4)CC3)ccnc2c1 | 27.8 |  |  | 
20 | 0.0105 µg/mL (≈ 0.0185 µM) | O=CN1CCN(c2nc(N3CCOCC3)nc(N3CCN(CCNc4ccnc5cc(Cl)ccc45)CC3)n2)CC1 | 4110 |  |  | 
